Laboratory results as given in ChEMBL document CHEMBL4732057, “Design, synthesis and biological evaluation of second-generation benzoylpiperidine derivatives as reversible monoacylglycerol lipase (MAGL) inhibitors” (Eur J Med Chem, 2021).

What was measured:
Monoglyceride lipase = target: T1, Monoglyceride lipase (Homo sapiens, UniProt Q99685); test: Competitive inhibition of human recombinant MAGL using varying concentration of 4-nitrophenylacetate as substrate incubated for 30 mins by microplate reader assay
T1 sequence (Q99685 whole entry): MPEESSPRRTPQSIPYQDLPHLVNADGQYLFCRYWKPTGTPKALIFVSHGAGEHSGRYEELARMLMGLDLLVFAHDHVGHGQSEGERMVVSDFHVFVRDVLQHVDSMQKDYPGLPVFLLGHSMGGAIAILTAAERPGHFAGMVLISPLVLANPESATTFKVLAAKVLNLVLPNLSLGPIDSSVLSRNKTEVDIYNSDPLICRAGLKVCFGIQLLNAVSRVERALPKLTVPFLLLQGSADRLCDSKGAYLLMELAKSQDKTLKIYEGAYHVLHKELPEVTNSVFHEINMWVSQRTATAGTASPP
Procedure, shortened: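 MAGL 11 ng/well; 4-nitrophenol absorbance recorded. Data fitted by the mixed-model inhibition fit to give Ki.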

[1] = target: T2, Lysophosphatidylserine lipase ABHD12 (Homo sapiens) (UniProt Q8N2K0); test: Inhibition of human ABHD12 expressed in HEK293 cells using [3H]2-OG as substrate at 10 uM preincubated for 30 mins followed by substrate addition and measured after 5 mins by liquid scintillation spectroscopy; assay type: cell-based; conditions: time 35.0 min
T2 sequence (whole entry): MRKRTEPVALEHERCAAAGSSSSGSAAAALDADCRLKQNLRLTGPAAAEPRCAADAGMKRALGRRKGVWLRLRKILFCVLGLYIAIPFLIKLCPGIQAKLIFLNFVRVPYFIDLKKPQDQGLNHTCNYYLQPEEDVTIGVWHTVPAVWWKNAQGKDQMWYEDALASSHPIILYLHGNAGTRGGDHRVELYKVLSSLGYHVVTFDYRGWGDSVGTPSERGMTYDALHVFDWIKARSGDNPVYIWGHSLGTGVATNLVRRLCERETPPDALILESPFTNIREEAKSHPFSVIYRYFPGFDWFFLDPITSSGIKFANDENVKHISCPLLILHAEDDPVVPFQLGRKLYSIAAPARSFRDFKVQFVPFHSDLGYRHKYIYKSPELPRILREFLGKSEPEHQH
Procedure, shortened: (§1)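 Homogenate (40 µg) of HEK293 cells stably transfected with human ABHD6 or ABHD12, preincubated with compound 30 min at 37 °C in […], 0.1% BSA, pH 7.6. 2-OG 10 µM added for 5 min at 37 °C. Stopped with CHCl3:MeOH; aqueous tritium counted; blanks and nontransfected HEK293 hydrolysis subtracted. Screening at 10 µM.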

[2] = Cytotoxicity against cancer-derived human organoids in HGSOC patient assessed as reduction in cell viability up to 100 uM measured after 96 hrs by Celltiter-glo luminescent assay; assay type: functional, Neoplasm; conditions: dose microM <=100
Procedure, shortened: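 Organoids from three HGSOC patients. Tissue digested with 2 mg/mL collagenase for 30 min, embedded in BME matrix and cultured. Treated at 100 µM, with carboplatin as positive control. Viability read by CellTiter-Glo luminescence.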

[3] = target: T3, Monoglyceride lipase (Mus musculus) (UniProt O35678); test: Inhibition of MAGL in mouse brain membrane preincubated for 25 mins followed by TAMRA-FP labeling addition and measured after 5 mins by competitive ABPP based analysis; assay type: cell membranes; conditions: time 30.0 min
T3 sequence (whole entry): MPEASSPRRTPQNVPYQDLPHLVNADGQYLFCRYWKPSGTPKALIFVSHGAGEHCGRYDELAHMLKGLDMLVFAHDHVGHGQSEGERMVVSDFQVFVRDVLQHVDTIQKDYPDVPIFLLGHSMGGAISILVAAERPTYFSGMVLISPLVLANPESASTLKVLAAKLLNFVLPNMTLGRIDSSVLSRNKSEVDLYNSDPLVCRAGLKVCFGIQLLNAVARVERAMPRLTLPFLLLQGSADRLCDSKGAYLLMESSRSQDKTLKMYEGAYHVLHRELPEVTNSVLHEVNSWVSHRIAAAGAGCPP
Procedure, shortened: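 Mouse brain membranes, 4 mg/mL in PBS, preincubated 25 min at 25 °C with compound at 10 µM or a range of concentrations. Labelled 5 min with TAMRA-FP at 125 nM final. Proteins resolved on 11% SDS-PAGE and scanned for fluorescence.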

Caov-3 cell line = test: Antiproliferative activity against human CAOV3 cells as reduction in cell growth measured after 96 hrs by Celltiter-glo luminescent assay; assay type: functional, cell-based; conditions: Caov-3, 96 h
Procedure, shortened: (§2)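 Cell lines kept at 37 °C, 5% CO2; 5 × 10^2 cells per well, compound added the day after seeding at 200 to 0.02 µM. Viability read after 96 h by CellTiter-Glo luminescence. IC50 from logistic dose-response curves, in triplicate; error bars are SD.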

SK-OV-3 = test: Antiproliferative activity against human SKOV3 cells as reduction in cell growth measured after 96 hrs by Celltiter-glo luminescent assay; assay type: functional, cell-based; conditions: SK-OV-3, 96 h; procedure, shortened: as §2
[4] = target: T4, Monoacylglycerol lipase ABHD6 (Homo sapiens) (UniProt Q9BV23); test: Inhibition of human ABHD6 expressed in HEK293 cells using [3H]2-OG as substrate at 10 uM preincubated for 30 mins followed by substrate addition and measured after 5 mins by liquid scintillation spectroscopy; assay type: cell-based; conditions: time 35.0 min; procedure, shortened: as §1
T4 sequence (whole entry): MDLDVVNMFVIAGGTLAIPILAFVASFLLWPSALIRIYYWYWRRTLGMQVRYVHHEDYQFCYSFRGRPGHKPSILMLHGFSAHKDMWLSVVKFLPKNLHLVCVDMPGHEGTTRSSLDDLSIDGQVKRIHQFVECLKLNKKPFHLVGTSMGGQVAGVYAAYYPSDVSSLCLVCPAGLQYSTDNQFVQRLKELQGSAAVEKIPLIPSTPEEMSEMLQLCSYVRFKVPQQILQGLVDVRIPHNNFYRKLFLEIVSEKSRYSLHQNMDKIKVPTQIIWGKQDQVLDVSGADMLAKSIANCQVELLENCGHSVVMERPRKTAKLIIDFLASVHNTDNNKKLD

[5] = target: T5, Monoacylglycerol lipase ABHD6 (Homo sapiens, UniProt Q9BV23); test: Inhibition of human ABHD6 expressed in HEK293 cells using [3H]2-OG as substrate preincubated for 30 mins followed by substrate addition and measured after 5 mins by liquid scintillation spectroscopy; assay type: cell-based; procedure, shortened: as §1
T5 sequence (Q9BV23 whole entry): T4 sequence (whole entry)

MDA-MB-231 = test: Antiproliferative activity against human MDA-MB-231 cells as reduction in cell growth measured after 96 hrs by Celltiter-glo luminescent assay; assay type: functional, cell-based; conditions: MDA-MB-231, 96 h; procedure, shortened: as §2

Ki (Monoglyceride lipase) [µM] | inhibition [1] [%] | inhibition [3] | IC50 (SK-OV-3) [µM] | inhibition [4] [%] | IC50 [5] [µM] | IC50 (MDA-MB-231) [µM] | Structure (SMILES) | inhibition (INH) [2] [%] | IC50 (Caov-3 cell line) [µM]
0.027 | 26 | Dose-dependent effect | 4.6 | 40 | > 10 | 43 | O=C(c1ccc(Sc2ccccc2)cc1)C1CCN(C(=O)c2cc(O)ccc2F)CC1 | 42 | 34
0.037 | 20 | Dose-dependent effect | 8 | 21 | > 10 | 25 | O=C(c1ccc(Cc2ccccc2)cc1)C1CCN(C(=O)c2cc(O)ccc2F)CC1 | 42 | 70
0.011 | 27 | Dose-dependent effect | 11 | 18 | > 10 | 63 | O=C(c1ccc(Sc2ccccc2)cc1)C1CCN(C(=O)c2cc(O)c(F)cc2F)CC1 | 42 | 42
0.03 | 28 | Dose-dependent effect | 12 | 10 | > 10 | 65 | O=C(c1ccc(Cc2ccccc2)cc1)C1CCN(C(=O)c2cc(O)c(F)cc2F)CC1 | 18 | 44
